According to publication PMC4076525 (The Journal of General Physiology, 2014):
Residue numbers refer to the chain shown, from its start. Names may count otherwise.

Key:
FepA = target: T1, FepA (Escherichia coli, UniProt P05825); details: ref Newton et al., 1999; Annamalai et al., 2004; cited from earlier work
T1 sequence (P05825 23-746): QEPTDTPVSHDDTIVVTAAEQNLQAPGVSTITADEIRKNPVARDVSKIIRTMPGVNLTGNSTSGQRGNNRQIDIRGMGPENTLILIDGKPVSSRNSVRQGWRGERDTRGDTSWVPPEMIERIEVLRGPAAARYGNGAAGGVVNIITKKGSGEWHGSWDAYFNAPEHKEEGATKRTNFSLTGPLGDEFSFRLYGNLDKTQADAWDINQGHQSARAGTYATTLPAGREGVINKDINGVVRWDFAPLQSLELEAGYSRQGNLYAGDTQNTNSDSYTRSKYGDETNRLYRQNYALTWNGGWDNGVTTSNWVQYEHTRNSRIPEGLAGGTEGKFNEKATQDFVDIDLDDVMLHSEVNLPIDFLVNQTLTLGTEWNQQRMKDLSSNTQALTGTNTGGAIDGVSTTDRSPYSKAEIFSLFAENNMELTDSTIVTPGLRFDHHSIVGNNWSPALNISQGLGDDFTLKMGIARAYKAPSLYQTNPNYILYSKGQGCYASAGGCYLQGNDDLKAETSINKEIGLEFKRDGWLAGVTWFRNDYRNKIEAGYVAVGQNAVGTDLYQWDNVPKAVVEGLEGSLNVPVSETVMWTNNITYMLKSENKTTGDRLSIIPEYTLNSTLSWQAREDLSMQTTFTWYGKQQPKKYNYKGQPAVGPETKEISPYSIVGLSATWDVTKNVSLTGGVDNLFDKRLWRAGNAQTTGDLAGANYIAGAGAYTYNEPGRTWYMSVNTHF

[1] = Extent of FeEnt-induced quenching of FM fluorescence in live cells; assay type: cell-based, Escherichia coli; details: 10 nM FeEnt, 2.5 × 10^7 cells/ml, FM-labeled mutants
Outline: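 Hosts were tonB+ ΔfepA or ΔtonB ΔfepA E. coli expressing plasmid-borne Cys-substituted FepA, grown in iron-deficient MOPS medium to late log. 10^10 cells were labeled with 5 µM fluorescein-5-maleimide in 50 mM Na2HPO4, 0.9% NaCl, pH 6.5, for 5 min at 37°C. Labeling was quenched with β-mercaptoethanol, and cells were resuspended in PBS with 0.4% glucose. FeEnt was added to 2.5 × 10^7 cells in 3 ml, stirred at 2°C, with emission read at 520 nm.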

[2] = Rapid-mixing stopped-flow FM quenching during FeEnt binding, live bacteria; parameters: species or system Escherichia coli; details: live bacteria expressing FepAT216C-FM
Outline: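 Live, highly fluorescein-maleimide-labeled bacteria expressing the Cys-substituted FepA were rapid-mixed with FeEnt in a stopped-flow chamber, with emission quenching recorded at 520 nm. Rate constants, with standard errors, came from exponential decay fits (A(t) = A0e^−kt + offset). Half-times were calculated as −ln 0.5/k.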

[3] = Rapid-mixing stopped-flow FM quenching during FeEnt binding, OM fragments; parameters: species or system Escherichia coli; details: biphasic decay

O=C(N[C@H]1COC(=O)[C@@H](NC(=O)c2cccc([O-])c2[O-])COC(=O)[C@@H](NC(=O)c2cccc([O-])c2[O-])COC1=O)c1cccc([O-])c1[O-].[Fe+3] [FeEnt, ferric enterobactin]
FeEnt turnover number (FepA): ~0.03 s⁻¹

B1: T216C (protein, UniProt P05825 23-746, looked up, variant T216C)
Ferrienterobactin receptor: T1 sequence (P05825 23-746) with T216C
Quenching of FM emissions by FeEnt binding [1]: > 60%
k (SE), rate of FM quenching [2]: 1.08 (0.08) s^−1

B2: S271C (protein, UniProt P05825 23-746, looked up, variant S271C)
Ferrienterobactin receptor: T1 sequence (P05825 23-746) with S271C
k (SE), second kinetic phase [3]: 0.31 (0.04) s^−1
